Screens: PubChem, several laboratories
HNF4A DNA FP = change in binding of human HNF4 alpha to DNA; HNF4a-FITC DNA binding, fluorescence polarization, 1 h; P41235; activity change, % at 10 µM; 0.3% of 360,000 active; in the data active means activity change above about 30%, passing the limit was not always enough
TPT1 inh = blocks Candida albicans tRNA 2'-phosphotransferase; recombinant caTPT1, FP RNA substrate dephosphorylation; inhibition, % at 5 µM; 0.81% of 300,000 active; AID 1962;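 active means inhibition above the mean of all tested compounds plus 3 SD, set per screening campaign, cut at about 24% in these data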
PKA-R2B act = activates the human PKA-R2B holoenzyme complex | PKA-R2B holoenzyme dissociation, Cy5-IP20 fluorescence polarization; R2B truncated from residue 108, S112A mutant; 0% DMSO only, 100% 113 µM cGMP | activation, % at 11.4 µM | 0.079% of 340,000 active;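 active means activation above a cutoff set at the mean over all compounds plus 3 SD, cut at about 18% in these data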;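 further: higher means more holoenzyme dissociation and a rise in polarization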
CSN deneddyl inh = inhibitors of human CSN-mediated cullin deneddylation; 0.38% of 360,000 active; inhibition, % at 12.5 µM; Purified CSN, SCF-Nedd8-OG deneddylation, fluorescence polarization;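 active means pattern-corrected inhibition above about 35%, with an unprinted fluorescence ratio check between 0.5 and 1.5, limit read from the data, passing the limit was not always enough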
Target sequence (Q92905 whole entry, looked up, one chain of several): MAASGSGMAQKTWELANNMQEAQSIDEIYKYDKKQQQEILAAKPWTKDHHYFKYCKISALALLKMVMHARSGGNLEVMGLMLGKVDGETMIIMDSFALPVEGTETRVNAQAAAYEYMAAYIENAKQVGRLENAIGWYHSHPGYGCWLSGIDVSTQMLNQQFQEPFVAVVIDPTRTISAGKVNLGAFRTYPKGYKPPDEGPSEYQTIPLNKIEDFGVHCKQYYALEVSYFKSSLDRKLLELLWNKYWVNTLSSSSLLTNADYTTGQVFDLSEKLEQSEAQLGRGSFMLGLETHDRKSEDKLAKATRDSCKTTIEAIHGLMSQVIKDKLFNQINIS
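Test system: Human Csn5 produced in HEK293T cells | Compound: 12.5 µM single point | Times: 90 min, room temperature | Signal: Fluorescence polarization readout | Read-out basis: % inhibition of substrate cleavage by Csn5 | Controls: no-enzyme wells high, enzyme-with-substrate wells low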
Rpn11 block = blocks the human proteasome subunit Rpn11; 0.59% of 360,000 active; human 26S proteasome, Ub4-pepOG fluorescence polarization; 20S core pre-blocked with epoxomicin; calls only at 20 µM; O00487; AID 588493;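 active means inhibition at 20 µM, scaled to each plate's controls, above about 33%, limit read from the data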
Target sequence (O00487 whole entry, looked up): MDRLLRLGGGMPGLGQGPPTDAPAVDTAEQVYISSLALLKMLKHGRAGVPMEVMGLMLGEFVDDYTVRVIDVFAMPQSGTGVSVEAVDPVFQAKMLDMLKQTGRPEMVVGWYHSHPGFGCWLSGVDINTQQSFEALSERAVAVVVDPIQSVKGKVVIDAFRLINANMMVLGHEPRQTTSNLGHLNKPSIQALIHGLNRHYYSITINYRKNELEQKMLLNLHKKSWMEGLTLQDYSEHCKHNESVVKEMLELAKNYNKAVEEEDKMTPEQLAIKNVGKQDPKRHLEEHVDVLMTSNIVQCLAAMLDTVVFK
PKA-R1A activ = PKA-R1A complex activation | PKA-R1A dissociation, Cy5-IP20 fluorescence polarization; scaled: DMSO 0%, 113 µM cGMP 100% | P00514+P68181 | 0.083% of 340,000 active | activation, % at 11.4 µM;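 active means percent activation above the mean of all tested compounds plus 3 SD, cut at about 19% in these data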;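 further: higher means more PKAc released from R1A so a rise in polarization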
CSN5 deneddyl = Csn5 (human) deneddylation inhibition, single-concentration validation; inhibition, % at 16.6 µM; AID 720654; shares compounds with CSN deneddyl inh; Csn5 deneddylation of SCF-Nedd8OG, fluorescence polarization, 90 min; 62% of 540 active; in the data active means inhibition above about 50%
MMP2 cntr CSN = blocks human MMP-2 in a CSN deneddylation counter-screen | shares compounds with CSN deneddyl inh | recombinant MMP-2, FRET substrate fluorescence, 60 min | inhibition, % at 16.6 µM | 33% of 540 active | AID 720655;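 active means corrected plate-normalized z-score of 5 or more, or -5 or less, or inhibition of 15% or more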
Thrombin counter = blocks bovine thrombin in a CSN deneddylation counter-screen | shares compounds with CSN deneddyl inh | bovine thrombin cleavage of Ub4-pepOG, fluorescence polarization | inhibition, % at 16.6 µM | 49% of 540 active | AID 720656;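 active means inhibition at or above a set limit, with a fluorescence interference ratio between 0.5 and a set maximum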
A number is an active result. Rows were chosen to be rich in hits. Some 1.6% of all compounds tested hit in one or more screens of this group.

For O=c1[nH]c(Nc2ccc(F)cc2)cc2ccccc12 the results were HNF4A DNA FP inactive, TPT1 inh inactive, PKA-R2B act inactive, CSN deneddyl inh 35, Rpn11 block inactive, PKA-R1A activ inactive, CSN5 deneddyl 73, MMP2 cntr CSN inactive and Thrombin counter inactive.
`Clc1ccc(OCc2cnc(Cl)s2)cc1` gave HNF4A DNA FP inactive, TPT1 inh inactive, PKA-R2B act inactive, CSN deneddyl inh inactive, Rpn11 block inactive and PKA-R1A activ inactive.
For CCOc1ccc(N=Nc2ccc(O)c3ncccc23)cc1 the results were HNF4A DNA FP inactive, PKA-R2B act inactive, CSN deneddyl inh inactive, Rpn11 block inactive and PKA-R1A activ inactive.
Screening O=C(CC1Nc2ccccc2NC1=O)Nc1cc(Cl)cc(Cl)c1 (stereo unspecified) returned HNF4A DNA FP inactive, TPT1 inh inactive, PKA-R2B act inactive, CSN deneddyl inh inactive, Rpn11 block inactive and PKA-R1A activ inactive.
Nc1ccc(Cn2ccc3c4c(N)nc(N)nc4ccc32)cc1 was read as HNF4A DNA FP inactive, PKA-R2B act inactive, CSN deneddyl inh 39, Rpn11 block inactive, PKA-R1A activ inactive, CSN5 deneddyl 93, MMP2 cntr CSN inactive and Thrombin counter inactive.
C[C@H](CO)N1C[C@H](C)[C@@H](CN(C)C)Oc2c(NS(=O)(=O)c3cccs3)cccc2C1=O was read as HNF4A DNA FP inactive, PKA-R2B act inactive, CSN deneddyl inh inactive, Rpn11 block inactive and PKA-R1A activ inactive.
For c1ccc2c(c1)nc1n2CCC1 the results were HNF4A DNA FP inactive, PKA-R2B act inactive, CSN deneddyl inh inactive, Rpn11 block inactive and PKA-R1A activ inactive.
Screening COc1ccccc1N(CC(=O)N/N=C/c1ccccc1C(=O)O)S(C)(=O)=O returned HNF4A DNA FP inactive, TPT1 inh inactive, PKA-R2B act inactive, CSN deneddyl inh inactive, Rpn11 block inactive and PKA-R1A activ inactive.
Screening O=C(N/N=C/c1cc(Br)c(Br)o1)c1ccc2c(c1)OCCO2 returned HNF4A DNA FP inactive, TPT1 inh inactive, PKA-R2B act inactive, CSN deneddyl inh 40, Rpn11 block inactive, PKA-R1A activ inactive, CSN5 deneddyl 66, MMP2 cntr CSN inactive and Thrombin counter inactive.
For CCOC(=O)c1sc2nc(CSc3ccccc3Cl)[nH]c(=O)c2c1C the results were HNF4A DNA FP inactive, TPT1 inh inactive, PKA-R2B act inactive, CSN deneddyl inh inactive and PKA-R1A activ inactive.
`Cc1ccc(NC(=O)CN2C(=O)N/C(=C/c3cc(C)n(-c4cccc(C(=O)O)c4)c3C)C2=O)cc1` gave HNF4A DNA FP inactive, PKA-R2B act inactive, CSN deneddyl inh inactive, Rpn11 block inactive and PKA-R1A activ inactive.
`Cc1ccsc1C(=O)N1CCC1(C)C(=O)NS(=O)(=O)c1ccc(Br)cc1` (stereo unspecified) gave HNF4A DNA FP inactive, CSN deneddyl inh inactive and Rpn11 block inactive.
`COc1cccc(C(=O)NCC(=O)N/N=C/c2c(C)[nH]c3ccccc23)c1` gave HNF4A DNA FP inactive, TPT1 inh inactive, PKA-R2B act inactive, CSN deneddyl inh inactive, Rpn11 block inactive and PKA-R1A activ inactive.
For O=C1C2C(C(=O)N1/N=C/c1cc([N+](=O)[O-])c(O)cc1O)C1C=CC2C12CC2 (stereo unspecified) the results were HNF4A DNA FP inactive, TPT1 inh inactive, PKA-R2B act inactive, CSN deneddyl inh 36, Rpn11 block inactive, PKA-R1A activ inactive, CSN5 deneddyl inactive, MMP2 cntr CSN 17 and Thrombin counter inactive.
Screening O=C(COC(=O)c1cnccn1)c1ccc(-c2ccccc2)cc1 returned HNF4A DNA FP inactive, TPT1 inh inactive, PKA-R2B act inactive, CSN deneddyl inh inactive, Rpn11 block inactive and PKA-R1A activ inactive.
`CCC/C(C#Cc1cc(OC)cc(OC)c1)=C1/c2ccccc2C(=O)N1c1ccccc1` gave HNF4A DNA FP inactive, PKA-R2B act inactive, CSN deneddyl inh inactive, Rpn11 block inactive and PKA-R1A activ inactive.
For CCC/C(C#Cc1ccc(N(C)C)cc1)=C1/c2ccccc2C(=O)N1c1ccccc1 the results were HNF4A DNA FP inactive, PKA-R2B act inactive, CSN deneddyl inh 53, PKA-R1A activ inactive, CSN5 deneddyl active, MMP2 cntr CSN -59 and Thrombin counter inactive.
For N=C1/C(=C\c2ccc(-c3cc(Cl)cc(Cl)c3)o2)C(=O)N=C2SC=C(c3ccccc3)N12 the results were HNF4A DNA FP inactive, TPT1 inh inactive, PKA-R2B act inactive, CSN deneddyl inh inactive, Rpn11 block inactive and PKA-R1A activ inactive.
Screening Cc1ccc(-n2cccc2/C=C2\C(=N)N3N=C(c4ccco4)SC3=NC2=O)cc1 returned HNF4A DNA FP inactive, TPT1 inh inactive, PKA-R2B act inactive, CSN deneddyl inh 61, PKA-R1A activ inactive, CSN5 deneddyl inactive, MMP2 cntr CSN 19 and Thrombin counter inactive.
Screening CC(C)(C)[C@H](N)C(=O)N[C@H]1CCC2C3CC=C4C[C@@H](O)CC[C@]4(C)C3CC[C@@]21C (stereo partly specified) returned HNF4A DNA FP inactive, PKA-R2B act inactive, CSN deneddyl inh 49, Rpn11 block inactive, PKA-R1A activ inactive, CSN5 deneddyl inactive, MMP2 cntr CSN inactive and Thrombin counter 16.
Cn1c(=O)c(Nc2ccc(O)cc2)c2c3c(cccc31)C(=O)c1ccccc1-2 was read as HNF4A DNA FP inactive, TPT1 inh inactive, PKA-R2B act inactive, CSN deneddyl inh inactive, Rpn11 block inactive and PKA-R1A activ inactive.
Screening COc1cc(NC(=O)c2cccnc2)ccc1-c1cc2ccccc2oc1=O returned TPT1 inh inactive.
For COc1cccc(/C=N/NC(=O)CSc2ccccc2C)c1O the results were HNF4A DNA FP inactive, TPT1 inh inactive, PKA-R2B act inactive, CSN deneddyl inh 100, Rpn11 block inactive, PKA-R1A activ inactive, CSN5 deneddyl 112, MMP2 cntr CSN inactive and Thrombin counter inactive.
Screening O=C1/C(=C/c2ccc(O)c(O)c2)SC(=S)N1Nc1ccccc1 returned HNF4A DNA FP inactive, PKA-R2B act inactive, CSN deneddyl inh 54, PKA-R1A activ inactive, CSN5 deneddyl inactive, MMP2 cntr CSN 18 and Thrombin counter 54.
CCCc1nc2c(=O)n(C)c(=O)nc-2n(C)n1 was read as HNF4A DNA FP 157, PKA-R2B act inactive, CSN deneddyl inh 76, Rpn11 block inactive, PKA-R1A activ inactive, CSN5 deneddyl inactive, MMP2 cntr CSN inactive and Thrombin counter inactive.
For O=C(Nc1nc(-c2ccco2)c(-c2ccco2)s1)c1ccc(F)cc1F the results were HNF4A DNA FP inactive, PKA-R2B act inactive, CSN deneddyl inh 45, Rpn11 block inactive, PKA-R1A activ inactive, CSN5 deneddyl 103, MMP2 cntr CSN inactive and Thrombin counter inactive.
